Tb MetRS inh: T. brucei MetRS inhibitors, primary screen, biochemical, luminescence; 360,000 compounds, 0.4% hits; methionyl-tRNA synthetase (Trypanosoma brucei brucei); purified T. brucei MetRS, ATP depletion, Kinase-Glo luminescence; inhibition, % at 11.9 µM;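 active = inhibition above a per-plate cutoff of the control wells' mean inhibition plus 3 SD, cut at about 5.5% in these data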;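 note: 0% = DMSO wells median and 100% = median of wells with control inhibitor compound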
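System: purified T. brucei MetRS enzyme / Detection: Kinase-Glo luciferase luminescence reporting remaining unconsumed ATP / Medium: HEPES buffer with MgCl2, KCl, DTT, spermine, BSA, pyrophosphatase / Replication: singlicate, one well per compound / Evaluation: percent inhibition relative to median high and low control wells / Schedule: 2 h aminoacylation at 25 °C after 15 min preincubation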
MC4R ag barr: MC4R agonists recruiting beta-arrestin, primary screen, cell-based, luminescence, agonist arm of biased-ligand search; activation, % at 8.9 µM; AID 540308, 2011; Melanocortin receptor 4 (Homo sapiens), P32245; U2OS MC4R beta-arrestin complementation; percent of melanotan II response, DMSO zero; 360,000 compounds, 0.98% hits;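 active = activation above a per-plate cutoff, the mean activation of sample wells on that plate plus 3 SD, cut at about 8% in these data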
MC4R antag cAMP: MC4R antagonists of cAMP signaling, primary screen, cell-based, TR-FRET, antagonist arm of biased-ligand search; Melanocortin receptor 4 (Homo sapiens), P32245; MC4R-expressing cells, MTII-stimulated cAMP, LANCE TR-FRET; inhibition, % at 6.5 µM; AID 540295, 2011; 360,000 compounds, 0.48% hits;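 active = inhibition above its plate's cutoff, the mean of tested wells on that plate plus 3 SD, cut at about 29% in these data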;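 note: 0% = Melanotan II alone and 100% = Melanotan II plus saturating MCL0020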
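material = U2OS cells stably expressing human melanocortin 4 receptor (MC4R) | also added = Melanotan II challenge | dosing = single nominal compound dose of 6.5 µM | detection = TR-FRET with Eu-cAMP and labeled anti-cAMP, 671 nm | replication = singlicate | timing = compound 30 min, challenge 1 h, detection 1 h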
NTR1 agonist: agonists of human NTR1, primary screen, imaging, U2OS cells, beta-arrestin-GFP, high content; Neurotensin receptor type 1 (Homo sapiens), P30989; NTR1-U2OS beta-arrestin-GFP spot imaging, agonist mode; activation, % at 20 µM; 330,000 compounds, 0.17% hits; AID 493036, 2011;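 active = activation at or above 40% of the spot to cytoplasm intensity ratio, with at least 20 cells analyzed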;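 note: 0% = DMSO without peptide and 100% = 100 nM NTR1 peptide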
Target sequence (P30989 whole entry, looked up): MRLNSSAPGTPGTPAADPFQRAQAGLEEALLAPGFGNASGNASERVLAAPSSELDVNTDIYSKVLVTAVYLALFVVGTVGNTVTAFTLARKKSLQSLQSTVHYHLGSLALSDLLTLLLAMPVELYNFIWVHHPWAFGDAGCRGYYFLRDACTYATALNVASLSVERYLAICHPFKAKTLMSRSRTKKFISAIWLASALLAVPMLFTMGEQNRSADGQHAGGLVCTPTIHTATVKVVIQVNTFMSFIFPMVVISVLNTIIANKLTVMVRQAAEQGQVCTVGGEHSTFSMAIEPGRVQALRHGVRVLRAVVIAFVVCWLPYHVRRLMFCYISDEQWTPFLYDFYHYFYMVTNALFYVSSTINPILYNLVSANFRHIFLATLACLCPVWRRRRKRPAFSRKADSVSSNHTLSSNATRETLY
aDG glyco up: activators of alpha-DG glycosylation, primary screen, uHTS, Pro5-aDG cells, AlphaScreen; alpha-DG glycosylation AlphaScreen (IIH6); 0% Pro5, 100% B10-LARGE cell signal; activation, % at 10 µM; 360,000 compounds, 0.22% hits;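 active = activation of at least 8% versus controls, or a plate z-score of at least 8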;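 note: Pro5 are CHO cells carrying HIG-tagged alpha-DG that lacks glycosylation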
TAG inh: inhibitors of triacylglycerol accumulation, primary screen, cell-based, uHTS, fluorescence, H9c2. H9c2 cells, Nile Red lipid (TAG) fluorescence; cells loaded with 200 µM oleic acid. inhibition, % at 12.5 µM. 230,000 compounds, 0.66% hits. AID 651582, 2012;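 active = pattern-corrected inhibition of lipid staining of at least 50% with the nuclear-stain viability signal not falling by more than 50%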;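 note: 0% = DMSO wells and 100% = triacsin C control wells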
NTR1 ag conf: NTR1 agonists, single-dose retest, confirmation, imaging, U2OS cells, beta-arrestin-GFP, single concentration; shares compounds with NTR1 agonist; NTR1-U2OS beta-arrestin-GFP translocation imaging; activation, % at 20 µM; 480 compounds, 38% hits; AID 504550, 2011;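 active = mean activation at 20 µM of at least 40%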;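 note: 0% = DMSO without peptide and 100% = 100 nM NTR1 peptide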
* = called active by the depositor; . = no result given. An excerpt weighted towards active compounds, which were near 2.4% of everything screened.

SMILES	Tb MetRS inh	MC4R ag barr	MC4R antag cAMP	NTR1 agonist	aDG glyco up	TAG inh	NTR1 ag conf
CN(c1ccccc1)c1nc(N)c([N+](=O)[O-])c(Nc2cccc(F)c2)n1	0	0	12	44*	0	.	37
CC(=O)OCCCNc1cc(Sc2ccc(C)cc2)c2nonc2c1[N+](=O)[O-]	1	-3	-11	67*	0	.	86*
CCNc1nc(SCC(=O)OC)nc(N2CCOCC2)n1	0	0	5	-2	0	-24	.
CN1OC[C@@H]2CN(S(=O)(=O)c3cccc4ccccc34)[C@H](c3ccc(-c4cccnc4)cc3)C[C@@H]21	-1	1	4	.	0	3	.
O=c1[nH]c(=O)n(Cc2ccco2)c2c1C(C(F)(F)F)(C(F)(F)F)N=C(CCC1CCCCC1)N2	-1	7	12	46*	1	.	21
CCCCN(CCCC)Cc1cc(=O)oc2ccc3ccccc3c12	0	.	.	.	0	.	.
COc1ccc(S(=O)(=O)Oc2ccc3c(c2)O/C(=C\c2cccnc2)C3=O)cc1	-1	0	-3	43*	1	.	23
CC(=O)NC(C)(c1ccccc1)c1nc(-c2ccc(F)c(Cl)c2)cs1 (centres undefined)	0	-1	0	.	0	-10	.
Cc1ccc(OCC(=O)NNc2c3ccccc3nc3ccccc23)cc1	1	1	-4	47*	2	-10	20
O=C(Oc1ccc(Br)cc1C(=O)/C=C/c1ccccc1F)c1ccco1	0	-1	-3	55*	0	4	40*
CS(=O)(=O)N(CC(=O)NC1CCCCC1)Cc1ccc(F)cc1	-1	-2	19	0	0	-3	.
Cc1cccc(C)c1NC(=O)CN(Cc1ccccc1)Cc1ccccc1	-1	.	.	.	0	.	.
COc1cc2c(cc1NC(=O)c1ccc(C)c([N+](=O)[O-])c1)oc1ccccc12	0	1	3	5	0	.	.
Cc1cc2c3c(c1)C(C)(c1ccccc1)CC(C)(C)N3C(=O)C21C(C#N)=C(N)OC2=C1C(=O)CC(C)(C)C2 (centres undefined)	-1	-1	3	40*	0	.	42*
CCCc1nc2ccc(C)cn2c1Cc1cccc(Cl)c1	0	.	.	.	0	.	.
COc1cc(C(=O)Oc2cccc(Nc3ncnc4ccccc34)c2)cc(OC)c1OC	-1	4	5	44*	3	.	31
O=[N+]([O-])c1cc2c(cc1/C=N\NS(=O)(=O)c1ccccc1)OCO2	0	-2	7	-1	0	.	.
O=C1NC(=O)C2(CCCc3ccccc32)N1 (centres undefined)	0	-1	7	1	0	.	.
O=c1cc(-c2ccc(O)cc2)oc2cc(O)c(C3OC(CO)C(O)C(O)C3O)c(O)c12 (centres undefined)	1	0	5	41*	0	.	52*
Cc1oc(C(C)(C)C)cc1C(=O)N1CCN(c2ncccc2C(F)(F)F)CC1	-1	1	5	3	0	-16	.
COc1ccccc1CNC(=O)CN1C(=O)NC(C)(c2ccc(C)cc2)C1=O (centres undefined)	0	1	2	47*	0	.	-2
Cc1cc(Br)cn2c(Cc3ccsc3)c(C3CCCCC3)nc12	0	.	.	.	0	.	.
Cn1c(/C(C#N)=C(\O)CN2CCN(Cc3ccccc3)CC2)nc2ccccc21	0	0	7	2	0	3	.
C(=C\c1nc(N2CCCCCC2)c2ccccc2n1)/c1ccccc1	-1	-3	2	42*	0	.	17
COC(=O)C1(C(=O)OC)C[C@H](c2ccc(OC)cc2)N(Cc2ccccc2OC)[C@@H]1c1ccc(OC)cc1	0	.	.	.	0	.	.
SMILES	Tb MetRS inh	MC4R ag barr	MC4R antag cAMP	NTR1 agonist	aDG glyco up	TAG inh	NTR1 ag conf
COc1ccc(Cn2c(C3CCCCC3)nc3c(c(=O)c4ccccc4n3C)c2=O)cc1	.	.	.	43*	.	.	34
O=C(COc1ccc(Cl)cc1)Nc1ccccc1C(=O)NCc1ccco1	0	6	-5	13	1	.	.
CCOC(=O)[C@]12CCCC=C1N(Cc1ccccc1)C(=O)[C@H](CC(=O)NCCCN1CCCC1=O)C2	0	.	.	.	0	.	.
CC(C)(C)OC(=O)NCCCCCNC(=O)c1[nH]cnc1C(=O)N[C@@H](Cc1ccccc1)C(=O)OCc1ccccc1	0	5	-6	53*	0	16	23
O=[N+]([O-])c1ccc(C2CC(c3ccccc3)=Nc3ccccc3S2)cc1 (centres undefined)	0	-1	-3	62*	0	.	13
CC1CCN(CC(=O)c2cccs2)CC1	-1	0	-1	-1	0	4	.
O=C(/C=C/c1cccnc1)c1ccc(F)c(F)c1	-1	0	12	61*	0	.	69*
Cc1noc(C)c1S(=O)(=O)N1CCCCC1c1cc(C(=O)Nc2cccc3c2CCCC3)no1 (centres undefined)	0	-1	7	.	0	15	.
CCCCCCCCn1c2c(c(=N)c3ccccc31)CCC2	4	7	-4	61*	4	.	50*
CC(=O)Oc1ccc2nc(-c3cccs3)oc(=O)c2c1	-1	1	22	0	0	9	.
CN(Cc1ccccc1)C(=O)c1[nH]cnc1C(=O)N[C@@H](Cc1ccccc1)C(=O)OCc1ccccc1	0	4	1	42*	0	3	2
COc1ccc(-c2nc3c4ccccc4ccn3c2Cc2cccc(F)c2)cc1OC	0	.	.	.	0	.	.
COC(=O)c1ccc2c(c1)C(C)(C)C(/C=C/c1ccc(O)cc1)=[N+]2C	-1	-6	-3	46*	0	.	51*
Cc1cc(C)c(C(=O)Cn2nc(C(=O)O)c3ccccc3c2=O)cc1C	0	1	2	3	0	-17	.
Cn1c2ccccc2c(=O)c2c(=O)n(Cc3ccco3)c(-c3ccc(C(C)(C)C)cc3)nc21	.	.	.	40*	.	.	19
